Screening data deposited in PubChem BioAssay by several laboratories.
HCV core dimer: blocks dimerization of HCV core protein; AID 1899; 300,000 tested, 0.33% active; TR-FRET GST/Flag-core106 dimerization, 1536-well; inhibition, % at 5 µM;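 active = inhibition above the mean of all tested compounds plus 3 SD, set per screening campaign, cut at about 45% in these data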
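System – GST-tagged and Flag-tagged HCV core protein residues 1-106 · Repeats – one well for each compound · Technique – TR-FRET 671 and 617 nm emission · Doses – one concentration, 5 µM, in 0.5% DMSO · Times – 4 h, 22.5 °C incubation · Also added – Eu donor and XL665 acceptor anti-tag antibodies · Measure – percent inhibition of core106 dimerization signal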
HSF1 inhib: HSF1 inhibition | 300,000 tested, 0.77% active | activity change, negative = inhibition, % at 7.5 µM (by protocol) | NIH3T3-HGL HSE-luciferase, MG132-induced, luminescence 8 h; stronger effect = lower value;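 active = more than half of replicate wells show activity change below -50%, luminescence cut by over half; inconclusive = some wells, but at most half, below -50%; inactive = no replicate well below -50%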;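 also: luciferase reports HSF-1 transcriptional activity via heat shock element; 0% = median of DMSO wells and -100% = zero luminescence signal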
AI-2 QS modul: Vibrio harveyi AI-2 quorum sensing modulation; Vibrio harveyi JMH597 AI-2 luminescence/OD600 ratio, 9 h; stronger effect = lower value; strain lacks LuxN and CqsS sensors; 0 = neutral-control median; activity change, % at 7.5 µM; 300,000 tested, 0.4% active; AID 2094; in the data active = activity change below about -75%, passing the limit was not always enough; inconclusive = no clear call, values can overlap the other calls;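 also: luminescence divided by OD600 gain over 9 h not by final OD600 alone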
PHOSPHO1 inh: inhibitors of human PHOSPHO1 phosphatase; AID 1565; inhibition, % at 13.3 µM; recombinant PHOSPHO1, absorbance phosphatase assay; 290,000 tested, 1.1% active; Q8TCT1; in the data active = inhibition above about 60%
Target sequence (Q8TCT1 whole entry, looked up): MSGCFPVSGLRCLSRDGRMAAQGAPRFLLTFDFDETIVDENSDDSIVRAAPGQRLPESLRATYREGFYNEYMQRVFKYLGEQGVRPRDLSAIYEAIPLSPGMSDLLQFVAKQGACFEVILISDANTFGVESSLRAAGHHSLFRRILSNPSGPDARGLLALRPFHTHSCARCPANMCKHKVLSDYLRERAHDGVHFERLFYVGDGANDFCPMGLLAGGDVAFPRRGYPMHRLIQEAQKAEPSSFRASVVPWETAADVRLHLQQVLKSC
HSF1 activator: increases HSF-1 driven luciferase reporter signal; 300,000 tested, 1.7% active; NIH3T3-HGL HSF-1 luciferase reporter, MG132, 8 h; 100% = twice DMSO control signal; activation, % at 9 µM;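 active = mean replicate activation of at least 50% with a set share of replicates each reaching 50%; inconclusive = only one of those two conditions met; inactive = mean below 50% and too few replicates reaching it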;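 also: 0% = median of the neutral control wells and 100% = twice that signal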
ALR inh: human ALR oxidase inhibition via reduced H2O2. P55789. purified ALR, DTT oxidation, H2O2 HRP-luminol luminescence. inhibition, % (test concentration not listed). 290,000 tested, 3.8% active. AID 485317;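 active = mean replicate inhibition above about 79%, with every replicate also reaching it, limit read from the data; inconclusive = only one of the two criteria met; inactive = mean below limit and not every replicate reaching it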
Target sequence (P55789 whole entry, looked up): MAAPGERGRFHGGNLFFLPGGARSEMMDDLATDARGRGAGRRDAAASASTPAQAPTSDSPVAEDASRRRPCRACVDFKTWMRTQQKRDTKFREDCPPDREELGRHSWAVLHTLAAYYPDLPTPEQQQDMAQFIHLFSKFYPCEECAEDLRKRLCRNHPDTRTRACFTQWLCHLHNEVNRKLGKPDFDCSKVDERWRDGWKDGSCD
An asterisk follows results filed as active; ? = inconclusive; · = no result given. Most compounds without a hit are left out; they make up all but 6.8% or so of the library.

SMILES	HCV core dimer	HSF1 inhib	AI-2 QS modul	PHOSPHO1 inh	HSF1 activator	ALR inh
O=C(O)Cc1ccc(NC(=O)c2ccc(NC(=O)C3CC3)cc2)cc1	-20	-8	23	34	-1	-13
CC(C)c1ccc(NC2CCCN(C(=O)CCc3cnn(C)c3)C2)cc1 (stereo unspecified)	·	0	15	56	-5	98*
COc1ccc(N2C(=O)CC(Sc3n[nH]c(-c4cccc(C)c4)n3)C2=O)cc1 (stereo unspecified)	2	2	57	20	42	99*
CCN1CCN(CCNC(=O)CCCCCn2c(=O)[nH]c3cc(C(=O)OC)ccc3c2=O)CC1	1	-54*	24	-131	-65	3
CCc1ccc(NC(=O)COc2ccc3c(c2)OCO3)cc1	-5	40	-3	43	37	-3
O=C(Nc1nnc(C2CCCCC2)s1)C1CC(=O)N(c2ccc(F)cc2)C1 (stereo unspecified)	-1	-3	14	-148	17	-8
COc1cccc(NC(=O)CN(C)C(=O)CSCC(=O)Nc2ccc(C)cc2)c1	·	·	·	·	·	99*
CC(C)n1nc(C(=O)Oc2cccc(Cl)c2Cl)c2ccccc2c1=O	-1	-1	11	6	5	·
COc1ccc(C(C)N2CC34C=CC(O3)C(C(=O)O)C4C2=O)cc1 (stereo unspecified)	1	-64*	10	-2	-69	2
CCOC(=O)C1(C)NC(c2ccc(O)cc2)C2C(=O)N(c3ccccc3)C(=O)C21 (stereo unspecified)	-2	-54*	29	24	-65	-5
CN(C)/C=C/C(=O)c1ccc(Br)s1	4	-7	18	25	8	92*
CCOc1ccc(S(=O)(=O)NCCC(=O)N2CCN(c3ccc(OC)cc3)CC2)cc1	8	-6	8	34	3	77*
COc1ccc(C(=O)Oc2ccc(=O)n(-c3ccccc3)n2)cc1	-4	-6	27	-120	-6	98*
CC(=O)Nc1cccc(C(=O)N/N=C/c2cccnc2)c1	1	-2	25	24	-1	-1
Nc1nnc(SCC(=O)c2ccccc2)s1	1	-7	14	25	4	5
Cc1ccc(NS(=O)(=O)c2cccc(C(=O)N/N=C/c3ccc4c(c3)OCCO4)c2)c(C)c1	8	3	26	-5	12	·
Cc1cc2c(cc1C)NC(c1cccnc1)C1=C(CC(C)(C)CC1=O)N2 (stereo unspecified)	-5	6	31	-22	-6	94*
O=C(Oc1c(-c2ccccc2Cl)oc2ccccc2c1=O)c1ccc(Cl)cc1	3	-54*	42	10	-65	-4
Cc1ccc(-c2nc(-c3ccccc3)no2)c(Cl)c1	11	-72*	9	-11	-77	-13
O=C(NC1CCCC1)C(c1ccco1)N(Cc1ccccc1)C(=O)c1csnn1 (stereo unspecified)	5	6	3	7	9	·
Oc1ccc(/C=N/Nc2nc(N3CCCC3)nc(N3CCCC3)n2)cc1O	2	2	9	28	17	99*
CC1(C)CC(=O)c2cnc(N3CCc4ccccc4C3)nc2C1	5	42	25	-4	55*	-3
COC(=O)c1ccc(N=c2sc(C(=O)OC)cc(=O)n2C)cc1	·	·	·	20	·	·
Cc1nc2ccccn2c1C(=O)NNC(=O)Nc1ccccc1	5	-5	9	8	1	28
COC(=O)CCC(=O)Nc1sc(C)c(C)c1C(N)=O	-5	7	14	90*	5	17
SMILES	HCV core dimer	HSF1 inhib	AI-2 QS modul	PHOSPHO1 inh	HSF1 activator	ALR inh
CC(C)C(C(=O)NCc1ccccc1)N(CC1CCCO1)C(=O)CNS(=O)(=O)c1ccccc1 (stereo unspecified)	1	36	22	6	83*	-5
CC(C)OC(=O)CSc1nnc(-c2ccc(C(C)(C)C)cc2)n1N	-2	13	-7	67*	6	·
CC1(c2ccccc2)CC2CC(c3ccccc3)N1O2 (stereo unspecified)	-2	64	-5	12	124*	0
CCOC(=O)CN(c1cc([N+](=O)[O-])ccc1OC)S(C)(=O)=O	-3	4	-21	37	6	-20
COCCCNC(=O)C1CC(=O)N(C2CCCC2)C1 (stereo unspecified)	-6	·	9	52	·	-3
CC(=O)C1=C(C)NC(SCC(=O)c2ccc(F)cc2)=C(C#N)C1c1ccco1 (stereo unspecified)	-1	10	1	43	14	-23
Nn1c(SCC(=O)NC(=O)Nc2ccc3c(c2)OCCO3)nnc1C1CC1	-5	-6	29	-21	0	-5
Cc1noc(C)c1S(=O)(=O)N(CC(=O)N1CCc2ccccc21)c1ccc(C(C)C)cc1	-2	-5	22	-9	-5	-108
O=C(NN1C(=O)/C(=C/C=C/c2ccccc2)SC1=S)c1ccncc1	49*	-4	9	1	2	64
CS(=O)(=O)c1ccc2nc(NC(=O)Nc3ccc(Cl)c(Cl)c3)sc2c1	3	-9	6	-1	7	11
CCOc1cc(C(=O)Nc2cc3c(cc2N2CCOCC2)n(C)c(=O)n3C)cc(OCC)c1OCC	-6	-3	4	30	-7	-1
Cc1cccc(NC2=C(NCCO)C(=O)c3ccccc3C2=O)c1	-41	27	37	-11	50	99*
Cc1cc(C)cc(OCC(=O)OCC(=O)Nc2cc(S(=O)(=O)N3CCOCC3)ccc2Cl)c1	·	·	·	·	·	4
CN(C)CCCn1c(SCC(=O)N2c3ccccc3Sc3ccccc32)nc2ccccc2c1=O	-6	5	-3	-16	-3	97*
C=CCN(C(=O)Cc1cccs1)c1nc(-c2ccc(S(C)(=O)=O)cc2)cs1	32	1	25	22	5	-7
Cc1ccc2nc(N3C(=O)C(O)=C(C(=O)c4ccco4)C3c3ccc(C)o3)sc2c1 (stereo unspecified)	9	9	50	39	15	89*
Cc1cc(Oc2ccc(=O)[nH]n2)nc(Cl)n1	2	-10	29	38	-12	·
O=C(NCCNC(=O)c1ccccn1)c1ccccc1	-10	-3	5	-24	1	95*
C=CCn1c(SCC(=O)N2CCOCC2)nnc1C(C)NC(=O)c1ccccc1 (stereo unspecified)	-3	0	12	17	-14	-1
COc1ccc(NCc2ccc([N+](=O)[O-])s2)cc1	-9	0	8	-2	-5	99*
Cc1cccc(/C=N/NC(=O)Cc2ccc(Cl)cc2)c1O	4	3	-71	24	3	·
Oc1cccc(/C=N/NC(=S)Nc2cccnc2)c1O	-12	7	-84*	-16	14	90*
CNC(=O)c1nnsc1S(=O)c1ccc(Cl)cc1 (stereo unspecified)	·	63	?	4	73*	·
CC1(C)Cc2ccccc2C2=NNC(=O)C2=N1	-24	25	7	8	42	99*
COc1cc(/C=C/c2cc(C(=O)O)c3ccccc3n2)cc(OC)c1O	-18	-9	32	21	0	99*
Cc1ccc2c(c1)-n1c(nc3ccc(C)cc3c1=O)C(Cc1ccccc1)NC2=O (stereo unspecified)	·	·	·	·	·	-3
CCc1nccn1C(=O)c1cnn2c(C(F)F)cc(-c3ccccc3)nc12	2	-88*	6	21	-91	4
Cc1ccc(SCc2c(C#N)c3ccccc3n2C)cc1	-1	1	-10	2	34	99*
